Data as given in paper PMC9340768 (Journal of Medicinal Chemistry, 2022).

Legend:
human CD137 = human CD137 (Homo sapiens, UniProt Q07011); test: SPR binding to human CD137
CD137 [1] = target: T1, CD137 (Homo sapiens, UniProt Q07011+Q96NY8); settings: cited from earlier work
[2] = test system: human PBMCs cocultured with HT1376; test: PBMC/HT1376 coculture cytokine secretion assay; type: cell-based; settings: anti-CD3 stimulated PBMCs with HT1376
In short: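 Frozen healthy-donor human PBMCs were thawed, washed in PBS with benzonase and resuspended in RPMI with 10% heat-inactivated FBS, HEPES and glutamine. PBMCs (1 × 10^6/mL) were plated with tumor cells (1 × 10^5/mL) at 10:1, stimulated with soluble anti-CD3 OKT3 (100 ng/mL), and given diluted test compound. Incubation was 2 days at 37 °C, 5% CO2. Supernatant IFNγ and IL-2 were measured by Luminex; four-parameter fit, n = 3.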

CD137 [3] = target: T1, CD137; test: tumor cell/CD137 reporter coculture assay with other tumor cell lines; type: cell-based
In short: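 A Jurkat reporter line expressing human CD137 and a CD137-responsive luciferase element was cocultured with 10,000 cells of the indicated tumor line, with or without test compound, for 6 h at 37 °C, 5% CO2. Bio-Glo luciferase reagent was then added and luminescence read. Fold induction was calculated as RLU over background wells without test article.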

CD137 [4] = target: T1, CD137; test: HT1376/CD137 reporter coculture assay; type: cell-based; settings: BCY10000 relative to BCY8854
[5] = Pharmacokinetics in Sprague-Dawley rats; settings: rat, in vivo, iv, 2 mg/kg, CL (mL/min/kg), SD rats, 2 mg/kg IV bolus

T1 sequence (Q07011 24-255): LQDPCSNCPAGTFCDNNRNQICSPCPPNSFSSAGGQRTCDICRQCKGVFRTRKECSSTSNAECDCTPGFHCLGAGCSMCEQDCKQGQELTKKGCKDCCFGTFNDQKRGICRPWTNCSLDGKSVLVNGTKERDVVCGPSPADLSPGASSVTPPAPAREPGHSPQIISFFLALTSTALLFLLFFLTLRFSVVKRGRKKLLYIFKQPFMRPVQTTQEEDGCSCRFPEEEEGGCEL
T1 sequence (Q96NY8 32-510): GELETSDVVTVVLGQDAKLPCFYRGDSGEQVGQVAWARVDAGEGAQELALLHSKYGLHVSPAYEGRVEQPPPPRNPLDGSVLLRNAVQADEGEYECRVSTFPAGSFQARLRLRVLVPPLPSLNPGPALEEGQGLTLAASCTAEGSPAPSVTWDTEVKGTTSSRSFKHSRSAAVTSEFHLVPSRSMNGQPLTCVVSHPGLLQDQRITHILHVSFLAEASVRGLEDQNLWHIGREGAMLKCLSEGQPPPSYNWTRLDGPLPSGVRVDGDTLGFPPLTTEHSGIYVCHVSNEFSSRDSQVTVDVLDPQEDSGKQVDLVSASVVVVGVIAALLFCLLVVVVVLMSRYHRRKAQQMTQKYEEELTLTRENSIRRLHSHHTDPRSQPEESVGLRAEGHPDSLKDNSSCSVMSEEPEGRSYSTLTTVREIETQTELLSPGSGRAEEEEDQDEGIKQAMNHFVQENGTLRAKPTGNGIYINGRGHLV

For CCCC[C@@H]1NC(=O)[C@H](Cc2ccc(O)cc2)NC(=O)[C@@H]2CCCN2C(=O)[C@H](CC(N)=O)NC(=O)[C@H](C)NC(=O)[C@H](Cc2ccccc2)NC(=O)[C@@H]2CSCCC(=O)N3CN(CN(C3)C(=O)CCSC[C@H](NC(C)=O)C(=O)N[C@@H](CC(C)(C)C)C(=O)N3CCC[C@H]3C(=O)N[C@@H](CCC(=O)O)C(=O)N[C@H](CCCCNC(=O)CCc3cn(CCOCCOCCOCCN(CCOCCOCCOCCC(=O)N[C@H]4CSCCC(=O)N5CN6CN(C5)C(=O)CCSC[C@H](NC(=O)[C@@H](CC(=O)O)NC(=O)[C@H](Cc5cccc7ccccc57)NC(=O)[C@@H]5CCCN5C4=O)C(=O)N[C@@H](CCSC)C(=O)N[C@@H](CCCCNC(=N)N)C(=O)N[C@@H](CC(=O)O)C(=O)N[C@@H](Cc4c[nH]c5ccccc45)C(=O)N[C@@H](CO)C(=O)N[C@@H]([C@@H](C)O)C(=O)N4CCC[C@H]4C(=O)N4C[C@H](O)C[C@H]4C(=O)N[C@@H](Cc4c[nH]c5ccccc45)C(=O)N[C@H](C(N)=O)CSCCC6=O)CCOCCOCCOCCn4cc(CCC(=O)NCCCC[C@H]5NC(=O)[C@H](CCC(=O)O)NC(=O)[C@@H]6CCCN6C(=O)[C@H](CC(C)(C)C)NC(=O)[C@@H](NC(C)=O)CSCCC(=O)N6CN7CN(C6)C(=O)CCSC[C@H](NC(=O)[C@H](Cc6ccc(O)cc6)NC(=O)[C@@H]6CCCN6C5=O)C(=O)N[C@@H](Cc5ccccc5)C(=O)N[C@@H](C)C(=O)N[C@@H](CC(N)=O)C(=O)N5CCC[C@H]5C(=O)N[C@@H](Cc5ccc(O)cc5)C(=O)N[C@@H](CCCC)C(=O)N[C@H](C(N)=O)CSCCC7=O)nn4)nn3)C(=O)N3CCC[C@H]3C(=O)N[C@@H](Cc3ccc(O)cc3)C(=O)N2)C(=O)CCSC[C@@H](C(N)=O)NC1=O [BCY12486], the Kd (human CD137) was roughly 8 nM.
In the case of CCCC[C@@H]1NC(=O)[C@H](Cc2ccc(O)cc2)NC(=O)[C@@H]2CCCN2C(=O)[C@H](CC(=O)O)NC(=O)[C@H](C)NC(=O)[C@H](Cc2ccccc2)NC(=O)[C@@H]2CSCCC(=O)N3CN(CN(C3)C(=O)CCSC[C@@H](C(=O)N[C@@H](CNC(=O)CCOCCOCCOCCOCCOCCOCCOCCOCCOCCOCCOCCOCCn3cc(CCC(=O)NCCC(=O)N(C)CC(=O)N(C)CC(=O)N(C)CC(=O)N(C)CC(=O)N(C)CC(=O)N(C)CC(=O)N(C)CC(=O)N(C)CC(=O)N(C)CC(=O)N(C)CC(=O)N[C@H]4CSCCC(=O)N5CN6CN(C5)C(=O)CCSC[C@H](NC(=O)[C@@H](CC(=O)O)NC(=O)[C@H](Cc5cccc7ccccc57)NC(=O)[C@@H]5CCCN5C4=O)C(=O)N[C@@H](CCSC)C(=O)N[C@@H](CCCCNC(=N)N)C(=O)N[C@@H](CC(=O)O)C(=O)N[C@@H](Cc4c[nH]c5ccccc45)C(=O)N[C@@H](CO)C(=O)N[C@@H]([C@@H](C)O)C(=O)N4CCC[C@H]4C(=O)N4C[C@H](O)C[C@H]4C(=O)N[C@@H](Cc4c[nH]c5ccccc45)C(=O)N[C@H](C(N)=O)CSCCC6=O)nn3)C(N)=O)NC1=O)C(=O)CCSC[C@H](NC(=O)[C@H](C)NC(C)=O)C(=O)N[C@@H]([C@@H](C)CC)C(=O)N[C@@H](CCC(=O)O)C(=O)N[C@@H](CCC(=O)O)C(=O)NCC(=O)N[C@@H](CCC(N)=O)C(=O)N[C@@H](Cc1ccc(O)cc1)C(=O)N2 [BCY8854], the “CD137 agonism in coculture with Nectin-4 null PC3” value (CD137 [1]) is listed as “not with a Nectin-4 null PC3 cell line”, the “CD137 agonism in coculture with HT1376 and NCI-H292” value (CD137 [1]; tumor lines endogenously expressing Nectin-4) is listed as “CD137 agonism was also observed” and the “secretion of proinflammatory cytokines IFNγ and IL-2” value (from here on “secretion”) [2] is listed as “dose-dependent increase”. For the same molecule, the “CD137 agonism in coculture with MC38-Nectin-4 or parental MC38” value (CD137 [3]; 6 h treatment, Jurkat CD137 reporter) was “dose-dependent agonism of CD137 was observed only in the presence of the Nectin-4-expressing MC38 clone” and the “concentration above which agonism is reduced (hook effect)” value (CD137 [3]; tumor cell/CD137 reporter coculture) was “above 300 nM”.
In the case of CCCC[C@@H]1NC(=O)[C@H](Cc2ccc(O)cc2)NC(=O)[C@@H]2CCCN2C(=O)[C@H](CC(=O)O)NC(=O)[C@H](C)NC(=O)[C@H](Cc2ccccc2)NC(=O)[C@@H]2CSCCC(=O)N3CN(CN(C3)C(=O)CCSC[C@@H](C(=O)N[C@@H](CNC(=O)CCc3cn(CCOCCOCCOCCN(CCOCCOCCOCCC(=O)N[C@H]4CSCCC(=O)N5CN6CN(C5)C(=O)CCSC[C@H](NC(=O)[C@@H](CC(=O)O)NC(=O)[C@H](Cc5cccc7ccccc57)NC(=O)[C@@H]5CCCN5C4=O)C(=O)N[C@@H](CCSC)C(=O)N[C@@H](CCCCNC(=N)N)C(=O)N[C@@H](CC(=O)O)C(=O)N[C@@H](Cc4c[nH]c5ccccc45)C(=O)N[C@@H](CO)C(=O)N[C@@H]([C@@H](C)O)C(=O)N4CCC[C@H]4C(=O)N4C[C@H](O)C[C@H]4C(=O)N[C@@H](Cc4c[nH]c5ccccc45)C(=O)N[C@H](C(N)=O)CSCCC6=O)CCOCCOCCOCCn4cc(CCC(=O)NC[C@H](NC(=O)[C@@H]5CSCCC(=O)N6CN7CN(C6)C(=O)CCSC[C@H](NC(=O)[C@H](Cc6ccc(O)cc6)NC(=O)[C@@H]6CCCN6C(=O)[C@@H](C)NC(=O)[C@H](CCC(=O)O)NC(=O)[C@@H]6CCCN6C(=O)[C@H](CC(C)(C)C)NC(=O)[C@@H](NC(C)=O)CSCCC7=O)C(=O)N[C@@H](Cc6ccccc6)C(=O)N[C@@H](C)C(=O)N[C@@H](CC(=O)O)C(=O)N6CCC[C@H]6C(=O)N[C@@H](Cc6ccc(O)cc6)C(=O)N[C@@H](CCCC)C(=O)N5)C(N)=O)nn4)nn3)C(N)=O)NC1=O)C(=O)CCSC[C@H](NC(C)=O)C(=O)N[C@@H](CC(C)(C)C)C(=O)N1CCC[C@H]1C(=O)N[C@@H](CCC(=O)O)C(=O)N[C@H](C)C(=O)N1CCC[C@H]1C(=O)N[C@@H](Cc1ccc(O)cc1)C(=O)N2 [BCY11385], the “secretion” value [2] is reported as “dose-dependent increase”.
Molecule CCCC[C@@H]1NC(=O)[C@H](Cc2ccc(O)cc2)NC(=O)[C@@H]2CCCN2C(=O)[C@H](CCC(=O)O)NC(=O)[C@H](C)NC(=O)[C@H](Cc2ccccc2)NC(=O)[C@@H]2CSCCC(=O)N3CN(CN(C3)C(=O)CCSC[C@H](NC(C)=O)C(=O)N[C@@H](CC(C)(C)C)C(=O)N3CCC[C@H]3C(=O)N[C@@H](CCC(=O)O)C(=O)N[C@H](CCCCNC(=O)CCc3cn(CCOCCOCCOCCN(CCOCCOCCOCCC(=O)N[C@H]4CSCCC(=O)N5CN6CN(C5)C(=O)CCSC[C@H](NC(=O)[C@@H](CC(=O)O)NC(=O)[C@H](Cc5cccc7ccccc57)NC(=O)[C@@H]5CCCN5C4=O)C(=O)N[C@@H](CCSC)C(=O)N[C@@H](CCCCNC(=N)N)C(=O)N[C@@H](CC(=O)O)C(=O)N[C@@H](Cc4c[nH]c5ccccc45)C(=O)N[C@@H](CO)C(=O)N[C@@H]([C@@H](C)O)C(=O)N4CCC[C@H]4C(=O)N4C[C@H](O)C[C@H]4C(=O)N[C@@H](Cc4c[nH]c5ccccc45)C(=O)N[C@H](C(N)=O)CSCCC6=O)CCOCCOCCOCCn4cc(CCC(=O)NCCCC[C@H]5NC(=O)[C@H](CCC(=O)O)NC(=O)[C@@H]6CCCN6C(=O)[C@H](CC(C)(C)C)NC(=O)[C@@H](NC(C)=O)CSCCC(=O)N6CN7CN(C6)C(=O)CCSC[C@H](NC(=O)[C@H](Cc6ccc(O)cc6)NC(=O)[C@@H]6CCCN6C5=O)C(=O)N[C@@H](Cc5ccccc5)C(=O)N[C@@H](C)C(=O)N[C@@H](CCC(=O)O)C(=O)N5CCC[C@H]5C(=O)N[C@@H](Cc5ccc(O)cc5)C(=O)N[C@@H](CCCC)C(=O)N[C@H](C(N)=O)CSCCC7=O)nn4)nn3)C(=O)N3CCC[C@H]3C(=O)N[C@@H](Cc3ccc(O)cc3)C(=O)N2)C(=O)CCSC[C@@H](C(N)=O)NC1=O [BCY12487] has a Kd (human CD137) of roughly 8 nM.
With CCCC[C@@H]1NC(=O)[C@H](Cc2ccc(O)cc2)NC(=O)[C@@H]2CCCN2C(=O)[C@H](CC(=O)O)NC(=O)[C@H](C)NC(=O)[C@H](Cc2ccccc2)NC(=O)[C@@H]2CSCCC(=O)N3CN(CN(C3)C(=O)CCSC[C@@H](C(=O)N[C@@H](CNC(=O)CCOCCOCCOCCOCCOCCOCCOCCOCCOCCOCCOCCOCCn3cc(CCC(=O)NCCC(=O)N(C)CC(=O)N(C)CC(=O)N(C)CC(=O)N(C)CC(=O)N(C)CC(=O)N(C)CC(=O)N(C)CC(=O)N(C)CC(=O)N(C)CC(=O)N(C)CC(=O)N[C@H]4CSCCC(=O)N5CN6CN(C5)C(=O)CCSC[C@H](NC(=O)[C@@H](CC(=O)O)NC(=O)[C@H](Cc5cccc7ccccc57)NC(=O)[C@@H]5CCCN5C4=O)C(=O)N[C@@H](CCSC)C(=O)N[C@@H](CCCCNC(=N)N)C(=O)N[C@@H](CC(=O)O)C(=O)N[C@@H](Cc4c[nH]c5ccccc45)C(=O)N[C@@H](CO)C(=O)N[C@@H]([C@@H](C)O)C(=O)N4CCC[C@H]4C(=O)N4C[C@H](O)C[C@H]4C(=O)N[C@@H](Cc4c[nH]c5ccccc45)C(=O)N[C@H](C(N)=O)CSCCC6=O)nn3)C(N)=O)NC1=O)C(=O)CCSC[C@H](NC(C)=O)C(=O)N[C@@H](CC(C)(C)C)C(=O)N1CCC[C@H]1C(=O)N[C@@H](CCC(=O)O)C(=O)N[C@H](C)C(=O)N1CCC[C@H]1C(=O)N[C@@H](Cc1ccc(O)cc1)C(=O)N2 [BCY10000] the “secretion” value [2] was “dose-dependent increase”, the “improvement of Emax” value (CD137 [4]) was 1.5 fold and the “improvement of in vitro potency (EC50)” value (CD137 [4]) was “fourfold”. The clearance [5] was 19 mL/min/kg.
